According to ChEMBL document CHEMBL2157982, “Synthesis and structure-activity relationships of 8-substituted-2-aryl-5-alkylaminoquinolines: Potent, orally active corticotropin-releasing factor-1 receptor antagonists” (Bioorg Med Chem, 2012):
In brackets after ≈: the same amount, converted by molar mass. Activity calls are given as the source filed them. No cut-off for these calls is given here.

Columns and labels:
[1] = biological target: T1, Corticotropin-releasing factor receptor 1 (Homo sapiens, UniProt P34998); experiment: Displacement of [125I]-CRF from human CRF1 receptor expressed in HEK293 cells after 2 hrs by scintillation counting; type: cell-based
T1 sequence (P34998 whole entry): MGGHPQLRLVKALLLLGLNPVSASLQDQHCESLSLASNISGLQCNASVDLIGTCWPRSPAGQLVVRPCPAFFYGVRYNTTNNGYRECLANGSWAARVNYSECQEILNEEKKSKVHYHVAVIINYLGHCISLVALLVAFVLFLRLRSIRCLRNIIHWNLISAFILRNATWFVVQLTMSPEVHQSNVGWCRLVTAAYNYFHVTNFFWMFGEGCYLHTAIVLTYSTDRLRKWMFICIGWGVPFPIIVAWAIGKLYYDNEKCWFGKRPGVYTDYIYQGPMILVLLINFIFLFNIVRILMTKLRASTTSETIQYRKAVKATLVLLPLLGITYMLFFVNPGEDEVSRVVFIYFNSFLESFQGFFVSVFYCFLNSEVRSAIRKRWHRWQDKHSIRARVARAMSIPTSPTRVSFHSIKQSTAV
How it was run: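 Scintillation proximity assay using HEK293/human CRF1 membranes (5 µg/well), WGA-coated SPA beads (1 mg/well) and 0.1 nM [125I] human/rat CRF. Buffer: PBS-type salts, 10 mM MgCl2, 2 mM EGTA, 1.5% BSA, protease inhibitors, pH 7.0. Incubated over 2 h at room temperature, then centrifuged and counted. Nonspecific binding defined with 0.4 µM sauvagine. IC50 from concentration-response curve of % total specific binding.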

[2] = Aqueous solubility of the compound in Dulbecco's phosphate-buffered saline at pH 7.4 by high-throughput HPLC method; type: physicochemical
How it was run: (§1)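 A 10 mM DMSO stock of compound was diluted 1:100 into buffer in a filter plate and shaken 15 min at room temperature, then filtered. Filtrate analysed by reverse-phase HPLC-UV against an external DMSO standard. Buffers: pH 1.2 HCl/NaCl; pH 5 and 9 Britton–Robinson (acetate/phosphate/borate with KCl, NaOH-adjusted); pH 7.4 Dulbecco's PBS.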

[3] = biological target: T1, Corticotropin-releasing factor receptor 1; experiment: Antagonist activity at human CRF1 receptor expressed in HEK293 cells assessed as inhibition of CRF-induced intracellular cAMP production preincubated for 30 mins before CRF addition measured after 30 mins by enzyme immunoassay; type: functional, cell-based
[4] = Solubility of the compound in HCl/NaCl at pH 1.2 by high-throughput HPLC method; type: physicochemical; conditions: HCl/NaCl solution; how it was run: as §1
[5] = Dissociation constant, pKa of the compound; type: physicochemical
[6] = Solubility of the compound in Britton-Robinson buffer at pH 5 by high-throughput HPLC method; type: physicochemical; how it was run: as §1
[7] = Solubility of the compound in Britton-Robinson buffer at pH 9 by high-throughput HPLC method; type: physicochemical; how it was run: as §1
[8] = Volume of distribution at steady state in Fischer 344 rat at 3 mg/kg, iv; type: ADME, organism-based; design: dose 3 mg/kg, route intravenous; conditions: in vivo, read-out: Vdss
How it was run: (§2)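 Fasted F344 rats (n = 3 per dose, 189.4–205.9 g) received 3 mg/kg iv in 5% EtOH-0.02 mol/L HCl/5% glucose, or 10 mg/kg po in 5% DMSO/5% Cremophor EL/HCl/water. Blood sampled at 0.083 h (iv only), then 0.25–8 h. Brain taken 1 h after po dosing and homogenized. Samples protein-precipitated with imipramine internal standard and quantified by LC–MS/MS (ESI+). Mean ± SEM.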

[9] = Cmax in Fischer 344 rat at 10 mg/kg, po; type: ADME, organism-based; design: dose 10 mg/kg, route oral; conditions: in vivo; how it was run: as §2
[10] = Half life in Fischer 344 rat at 3 mg/kg, iv; type: ADME, organism-based; design: dose 3 mg/kg, route intravenous; conditions: in vivo; how it was run: as §2
Mus musculus [11] = experiment: Anxiolytic activity in po dosed BALB/c mouse assessed as increase in number of tunnel crossings administered 60 mins before test measured for 5 mins by light-dark test; type: functional, organism-based
How it was run: (§3)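 Male BALB/c mice, n = 10/group, dosed orally 1 h before test. Animals were habituated to 10 lx for at least 2 h (room at 150 lx) and placed in the dark compartment at start. Observed for 5 min, scoring time in the illuminated box and number of tunnel crossings. Mean ± S.E.M., Dunnett test versus vehicle.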

Mus musculus [12] = experiment: Anxiolytic activity in po dosed BALB/c mouse assessed as increase in time spent on illuminated box administered 60 mins before test measured for 5 mins by light-dark test; type: functional, organism-based; how it was run: as §3
[13] = Oral bioavailability in Fischer 344 rat at 10 mg/kg; type: ADME, organism-based; conditions: in vivo; how it was run: as §2
Rattus norvegicus [14] = experiment: AUC (infinity) in Fischer 344 rat at 3 mg/kg, iv; type: ADME, organism-based, Plasma; design: time infinity, dose 3 mg/kg, route intravenous; conditions: in vivo
How it was run: (§4)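 Fasted F344 rats (n = 3 per dose, 189.4–205.9 g). iv: 3 mg kg−1 given as 3 mg mL−1 in 5% ethanol-0.02 mol L−1 HCl/5% glucose. p.o.: 10 mg kg−1 given as 2 mg mL−1 in 5% DMSO/5% Cremophor EL/equivalent HCl/H2O. Blood sampled at 0.083 h (iv only), then 0.25, 0.5, 1, 2, 4, 6 and 8 h. Plasma extracted with MeOH/MeCN containing imipramine internal standard and measured by positive-ESI LC–MS/MS. Results given as mean ± SEM.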

[15] = Ratio of drug level in brain to plasma in Fischer 344 rat at 10 mg/kg, po after 1 hr; type: ADME, organism-based; design: dose 10 mg/kg, route oral; conditions: brain and plasma, read-out: BPR; how it was run: as §2
Rattus norvegicus [16] = experiment: AUC (infinity) in Fischer 344 rat at 10 mg/kg, po; type: ADME, organism-based, Plasma; design: time infinity, dose 10 mg/kg, route oral; conditions: in vivo; how it was run: as §4
[17] = Tmax in Fischer 344 rat at 10 mg/kg, po; type: ADME, organism-based; design: dose 10 mg/kg, route oral; conditions: in vivo; how it was run: as §2
[18] = Total blood clearance in Fischer 344 rat at 3 mg/kg, iv; type: ADME, organism-based; design: dose 3 mg/kg, route intravenous; conditions: whole blood; how it was run: as §2
Rattus norvegicus [19] = experiment: Inhibition of CRF-induced ACTH release in Fischer 344 rat plasma at 30 mg/kg, po administered 60 mins before CRF challenge by RIA; type: functional, organism-based; design: dose 30 mg/kg
How it was run: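 Male Fischer 344 rats (152–177 g) dosed orally 1 h before subcutaneous CRF at 10 µg/kg; controls got vehicle 5% DMSO/5% Cremophor/90% saline. Trunk blood taken 30 min after CRF into EDTA and spun. Plasma ACTH measured in duplicate by immunoradiometric kit against ACTH standard curve. n = 5–6 rats; mean ± S.E.M.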

Mus musculus [20] = experiment: Anxiolytic activity in BALB/c mouse assessed as increase in time spent on illuminated box at 30 mg/kg, po administered 60 mins before test measured for 5 mins by light-dark test; type: functional, organism-based; design: dose 30 mg/kg; how it was run: as §3
Mus musculus [21] = experiment: Anxiolytic activity in po dosed BALB/c mouse assessed as increase in number of tunnel crossings at 30 mg/kg, po administered 60 mins before test measured for 5 mins by light-dark test; type: functional, organism-based; design: dose 30 mg/kg; how it was run: as §3

SMILES	IC50 [1] [nM]	solubility [2] [µM]	IC50 [3] [nM]	other results
CCN(CCOC)c1ccc(OC)c2nc(-c3c(OC)cc(COC)cc3OC)c(C)cc12	392	89.4 (≈ 40.6 µg/mL)		
CCN(CC)c1ccc(C)c2nc(-c3c(OC)cc(COC)cc3OC)c(F)cc12		< 0.2		
CCN(CC)c1ccc(F)c2nc(-c3c(OC)cc(COC)cc3OC)c(C)cc12	226	10.5 (≈ 4.33 µg/mL)	67	
CCN(CC)c1ccc(C(F)(F)F)c2nc(-c3c(OC)cc(COC)cc3OC)c(C)cc12	288	< 0.2	259	
CCN(CCOC)c1ccc(C)c2nc(-c3c(OC)cc(COC)cc3OC)c(C)cc12		7.2 (≈ 3.16 µg/mL)		
CCN(CC)c1ccc(OC)c2nc(-c3c(OC)cc(COC)cc3OC)c(Cl)cc12	144	1.9 (≈ 0.845 µg/mL)	57	
CCN(CC)c1ccc(C#N)c2nc(-c3c(OC)cc(COC)cc3OC)c(C)cc12	102	3.2 (≈ 1.34 µg/mL)	36	solubility [4]: > 100 µM; pKa [5]: < 3; solubility [6]: 2.1 µM (≈ 0.881 µg/mL); solubility [7]: 4.2 µM (≈ 1.76 µg/mL)
CCN(CC)c1ccc(C)c2nc(-c3c(OC)cc(COC)cc3OC)c(Cl)cc12		< 0.2		
CCN(CC)c1ccc(OC)c2nc(-c3c(OC)cc(COC)cc3OC)ccc12	202	38.2 (≈ 15.7 µg/mL)	332	
CCN(CC)c1ccc(OC)c2nc(-c3c(OC)cc(C#N)cc3OC)c(C)cc12	132	11 (≈ 4.46 µg/mL)	63	
CCN(CC)c1ccc(OC)c2nc(-c3c(OC)cc(C)cc3OC)c(C)cc12	99	17.3 (≈ 6.83 µg/mL)	43	
CCN(CC)c1ccc(C(F)F)c2nc(-c3c(OC)cc(COC)cc3OC)c(C)cc12	414	< 0.2		
CCN(CC)c1ccc(C)c2nc(-c3c(OC)cc(COC)cc3OC)ccc12		< 0.2		
CCN(CC)c1ccc(Cl)c2nc(-c3c(OC)cc(COC)cc3OC)c(C)cc12	62	< 0.2	28	
CCN(CC)c1ccc(OC)c2nc(-c3c(OC)cc(COC)cc3OC)c(C)cc12	110	74 (≈ 31.4 µg/mL)	91	Vd [8]: 2.15 L/kg; Cmax [9]: 305 ng/mL; solubility [4]: > 100 µM; half-life [10]: 1.73 h; pKa [5]: 6.01; Activity (Mus musculus [11]): Dose-dependent effect; solubility [6]: 98.2 µM (≈ 41.7 µg/mL); Activity (Mus musculus [12]): Dose-dependent effect; bioavailability [13]: 16.4%; AUC (Rattus norvegicus [14]): 1.542 µg/mL/h; Kp at 1 h [15]: 0.61; AUC (Rattus norvegicus [16]): 0.845 µg/mL/h; Tmax [17]: 0.5 h; clearance [18]: 44 mL/min/kg; Activity (Rattus norvegicus [19]): Active; solubility [7]: 71 µM (≈ 30.1 µg/mL)
CCCN(CCC)c1ccc(C)c2nc(-c3c(OC)cc(COC)cc3OC)c(C)cc12		2 (≈ 0.873 µg/mL)		
CCN(CC)c1ccc(OC)c2nc(-c3c(OC)cc(COC)cc3OC)c(F)cc12	118	4.6 (≈ 1.97 µg/mL)	75	
CCc1cc2c(N(CC)CC)ccc(OC)c2nc1-c1c(OC)cc(COC)cc1OC	108	12.1 (≈ 5.31 µg/mL)	32	
COCCN(CC(C)C)c1ccc(OC)c2nc(-c3c(OC)cc(COC)cc3OC)c(C)cc12	156	8.7 (≈ 4.2 µg/mL)	65	
CCN(CC)c1ccc(COC)c2nc(-c3c(OC)cc(COC)cc3OC)c(C)cc12	> 1000	2.9 (≈ 1.27 µg/mL)		
CCN(CC)c1ccc(OC)c2nc(-c3c(Cl)cc(COC)cc3OC)c(C)cc12	67	3.7 (≈ 1.59 µg/mL)	22	Activity (Mus musculus [11]): Dose-dependent effect; Activity (Mus musculus [20]): Active; Activity (Mus musculus [21]): Active; Activity (Mus musculus [12]): Dose-dependent effect
CCCN(CCC)c1ccc(OC)c2nc(-c3c(OC)cc(COC)cc3OC)c(C)cc12	105	< 0.2	99	
CCN(CC)c1ccc(C)c2nc(-c3c(OC)cc(COC)cc3OC)c(C)cc12		1.7 (≈ 0.695 µg/mL)		solubility [4]: > 100 µM; pKa [5]: 5.86; solubility [6]: 22 µM (≈ 8.99 µg/mL); solubility [7]: 2 µM (≈ 0.817 µg/mL)
